The record followed here is ChEMBL document CHEMBL3608303, “Discovery of novel potent and selective ligands for 5-HT2A receptor with quinazoline scaffold” (Bioorg Med Chem Lett, 2015).

Broadly, the Ki is a dissociation constant, usually derived from enzyme kinetics or from competition with a known ligand. For orientation: inhibition means the change of the read-out against control, counted positive when it falls. What is called IC50 is the concentration needed to halve the response being measured.

For test [1], the target named is T1, 5-hydroxytryptamine receptor 1A (Homo sapiens, UniProt P08908).
T1 sequence (P08908 whole entry): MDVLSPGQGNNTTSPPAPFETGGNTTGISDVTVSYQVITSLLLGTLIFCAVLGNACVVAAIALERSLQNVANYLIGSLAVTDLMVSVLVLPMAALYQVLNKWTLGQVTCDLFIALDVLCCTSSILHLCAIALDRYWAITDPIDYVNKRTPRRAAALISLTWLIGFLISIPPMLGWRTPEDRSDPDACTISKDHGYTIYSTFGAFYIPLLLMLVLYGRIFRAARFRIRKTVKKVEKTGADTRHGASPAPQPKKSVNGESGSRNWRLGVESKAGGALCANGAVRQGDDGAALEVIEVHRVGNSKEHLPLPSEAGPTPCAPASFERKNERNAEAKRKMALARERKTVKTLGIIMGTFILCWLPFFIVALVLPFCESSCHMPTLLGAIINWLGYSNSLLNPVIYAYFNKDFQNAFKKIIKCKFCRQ
In words: (§1) Displacement of [3H]-8-OH-DPAT from 5-HT1A receptor (unknown origin) expressed in HEK293 cell membranes incubated for 15 mins by liquid scintillation spectrometry. On the technique in general: Loss of bound radioactivity is the signal in a displacement assay; it reports binding, not function.

In test [2] the target is T2, D(1A) dopamine receptor (Homo sapiens, UniProt P21728). The settings on record: hek293.
The target in another test is D(2) dopamine receptor (Homo sapiens, UniProt P14416). In words: Displacement of [3H]-spiperone from dopamine D2 receptor (unknown origin) expressed in HEK293 cell membranes incubated for 15 mins by liquid scintillation spectrometry.
The target in test [3] is T3, 5-hydroxytryptamine receptor 2A (Homo sapiens, UniProt P28223). As to the kind of experiment: Displacement of [3H]ketanserin hydrochloride from 5-HT2A receptor (unknown origin) expressed in HEK293 cell membranes incubated for 15 mins by liquid scintillation spectrometry relative to control. Set-up: concentration or dose not given beside the values. In short, it runs like this:
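[3H]-Ketanserin displacement at 5-HT2A, first run as percent displacement of radioligand by a 10 μM test concentration.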

The target in test [4] is T3, 5-hydroxytryptamine receptor 2A. As to the kind of experiment: Displacement of [3H]ketanserin hydrochloride from 5-HT2A receptor (unknown origin) expressed in HEK293 cell membranes incubated for 15 mins by liquid scintillation spectrometry.
The target in another test is D(3) dopamine receptor (Homo sapiens, UniProt P35462). In words: Displacement of [3H]-spiperone from dopamine D3 receptor (unknown origin) expressed in HEK293 cell membranes incubated for 15 mins by liquid scintillation spectrometry.
For test [5], the target named is T4, 5-hydroxytryptamine receptor 1A (Homo sapiens) (UniProt P08908).
T4 sequence (whole entry): T1 sequence (P08908 whole entry)
Described as §1. Set-up: concentration or dose not given beside the values.

Test [6] has as its target T3, 5-hydroxytryptamine receptor 2A. It counts as functional, cell-based, HEK293.
The target is the same in test [7]. In words: Agonist activity at 5-HT2A receptor (unknown origin) expressed in HEK293 cell membranes assessed as induction of [35S]-GTPgammaS binding incubated for 30 mins by liquid scintillation counting method. The class given is functional.
The target in test [8] is T2, D(1A) dopamine receptor. As to the kind of experiment: Displacement of [3H]-SCH-23390 from dopamine D1 receptor (unknown origin) expressed in HEK293 cell membranes incubated for 15 mins by liquid scintillation spectrometry.

D(2) dopamine receptor, sequence (P14416 whole entry): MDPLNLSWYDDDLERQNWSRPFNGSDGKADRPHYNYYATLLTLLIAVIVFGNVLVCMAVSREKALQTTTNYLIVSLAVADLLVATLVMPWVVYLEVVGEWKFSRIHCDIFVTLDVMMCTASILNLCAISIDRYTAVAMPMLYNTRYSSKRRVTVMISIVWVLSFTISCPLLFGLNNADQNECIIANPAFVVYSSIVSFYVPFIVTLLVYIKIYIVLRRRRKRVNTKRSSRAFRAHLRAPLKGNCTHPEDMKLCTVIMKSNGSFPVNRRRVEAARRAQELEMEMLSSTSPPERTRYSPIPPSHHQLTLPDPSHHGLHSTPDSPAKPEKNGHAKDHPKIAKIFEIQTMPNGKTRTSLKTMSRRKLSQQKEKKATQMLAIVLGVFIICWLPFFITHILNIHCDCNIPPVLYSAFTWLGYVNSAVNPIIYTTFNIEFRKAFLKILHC
D(3) dopamine receptor, sequence (P35462 whole entry): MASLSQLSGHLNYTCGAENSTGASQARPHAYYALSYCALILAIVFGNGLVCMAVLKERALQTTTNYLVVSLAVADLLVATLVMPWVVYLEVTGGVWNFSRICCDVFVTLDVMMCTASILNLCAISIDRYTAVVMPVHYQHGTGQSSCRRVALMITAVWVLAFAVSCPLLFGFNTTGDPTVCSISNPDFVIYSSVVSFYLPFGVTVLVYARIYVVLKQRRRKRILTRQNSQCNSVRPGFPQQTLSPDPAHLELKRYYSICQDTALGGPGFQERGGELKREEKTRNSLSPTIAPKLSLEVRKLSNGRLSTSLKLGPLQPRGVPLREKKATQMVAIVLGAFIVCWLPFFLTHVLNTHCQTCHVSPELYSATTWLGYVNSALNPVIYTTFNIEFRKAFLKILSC
T2 sequence (P21728 whole entry): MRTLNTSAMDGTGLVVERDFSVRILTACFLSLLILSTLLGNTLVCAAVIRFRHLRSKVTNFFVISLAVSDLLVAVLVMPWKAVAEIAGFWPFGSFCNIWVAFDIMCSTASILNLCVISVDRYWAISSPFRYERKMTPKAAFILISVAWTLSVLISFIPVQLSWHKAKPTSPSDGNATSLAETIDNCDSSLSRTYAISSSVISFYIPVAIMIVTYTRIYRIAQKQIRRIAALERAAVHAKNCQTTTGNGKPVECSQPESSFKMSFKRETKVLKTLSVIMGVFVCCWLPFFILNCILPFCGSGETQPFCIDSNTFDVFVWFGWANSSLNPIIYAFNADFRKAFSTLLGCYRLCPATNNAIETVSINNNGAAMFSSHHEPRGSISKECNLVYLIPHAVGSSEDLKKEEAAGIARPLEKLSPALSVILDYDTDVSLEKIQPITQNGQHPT
T3 sequence (P28223 whole entry): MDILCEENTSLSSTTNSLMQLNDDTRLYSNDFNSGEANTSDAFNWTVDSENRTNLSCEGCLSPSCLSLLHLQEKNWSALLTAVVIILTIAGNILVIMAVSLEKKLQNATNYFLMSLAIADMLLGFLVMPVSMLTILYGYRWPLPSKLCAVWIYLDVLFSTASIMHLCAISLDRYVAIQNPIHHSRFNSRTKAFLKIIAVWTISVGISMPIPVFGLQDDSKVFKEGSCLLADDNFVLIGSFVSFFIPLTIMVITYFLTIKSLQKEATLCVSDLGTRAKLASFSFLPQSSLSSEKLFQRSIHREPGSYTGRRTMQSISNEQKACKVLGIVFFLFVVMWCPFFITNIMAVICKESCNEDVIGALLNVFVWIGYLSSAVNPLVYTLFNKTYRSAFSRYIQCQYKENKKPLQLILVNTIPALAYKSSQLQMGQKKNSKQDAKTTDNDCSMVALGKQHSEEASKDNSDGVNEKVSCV

In the case of `COc1ccc(Nc2nc(N3CCN(CCO)CC3)nc3ccccc23)c(OC)c1`, the Ki result in test [1] is “Not Active”; on D(1A) dopamine receptor [2] it was “Not Active”; on D(2) dopamine receptor, “Not Active”; in [4], 594 nM; on D(3) dopamine receptor (hek293), “Not Active”. Besides, in test [3], the inhibition was over 90%.

In the case of `Clc1ccc(Nc2nc(N3CCNCC3)nc3ccccc23)cc1`, the inhibition in [5] was determined as 88.6%; at D(2) dopamine receptor, 71.4%; on D(3) dopamine receptor, 78.8%; at D(1A) dopamine receptor [8], 83.9%. Besides, in [4], the Ki was 14 nM. The molecule further had an IC50 in test [6] of 1660 nM. For the same molecule, the EC50 result in [7] is given as “Not Active”.

Consider `Fc1ccccc1Nc1nc(N2CCOCC2)nc2ccccc12`, for which the Ki entry in [1] was “Not Active”; at D(1A) dopamine receptor [2], “Not Active”; at D(2) dopamine receptor it was “Not Active”; in test [4], 184 nM. Besides, in test [3], the inhibition was over 90%.

As to `CC(C)c1ccc(Nc2nc(N3CCNCC3)nc3ccccc23)cc1`, the inhibition in test [5] is 84.3%; on D(2) dopamine receptor it was 14%; in [3], over 90%; at D(3) dopamine receptor, 22.5%; on D(1A) dopamine receptor [8], 94.8%. Moreover, affinity in [4] was put at a Ki of 42.1 nM.

Take `OCCN1CCN(c2nc(Nc3ccc(I)cc3)c3ccccc3n2)CC1`: in test [3], the inhibition was over 90%. Moreover, in test [4], the Ki was found to be 383 nM.

Consider `Ic1ccc(Nc2nc(N3CCNCC3)nc3ccccc23)cc1`, for which the inhibition in [5] is 56.6%; in test [3] it was over 90%. Besides, the Ki result is “Not Active” at D(1A) dopamine receptor [2], “Not Active” at D(2) dopamine receptor, 496 nM in [4] and “Not Active” at D(3) dopamine receptor (hek293).

Regarding `Fc1ccc(Nc2nc(N3CCOCC3)nc3ccccc23)cc1`, the Ki entry in [1] was “Not Active”; on D(1A) dopamine receptor [2], “Not Active”; on D(2) dopamine receptor, “Not Active”; in test [4], 235 nM. Moreover, the inhibition in test [3] is over 90%; on D(3) dopamine receptor, -0.57%.

On to `OCCN1CCN(c2nc(Nc3ccccc3F)c3ccccc3n2)CC1`, for which the Ki result in test [1] is “Not Active”; at D(1A) dopamine receptor [2], “Not Active”; at D(2) dopamine receptor, “Not Active”; in [4], 65.8 nM. Further, the inhibition in [3] is over 90%; on D(3) dopamine receptor, 10.1%. The same molecule registered an IC50 in test [6] of 1370 nM. Also, the EC50 result in test [7] is “Not Active”.

`COc1ccccc1Nc1nc(N2CCN(CCO)CC2)nc2ccccc12`: the inhibition in test [5] was 52%; in [3], over 90%; on D(3) dopamine receptor it was 0.9%. Moreover, the Ki result is “Not Active” on D(1A) dopamine receptor [2], “Not Active” on D(2) dopamine receptor and 146 nM in [4].

Regarding `OCCN1CCN(c2nc(Nc3cccc(O)c3)c3ccccc3n2)CC1`, the Ki result is “Not Active” in [1], “Not Active” on D(1A) dopamine receptor [2], “Not Active” at D(2) dopamine receptor and 83.4 nM in [4]. The inhibition in test [3] was over 90%; on D(3) dopamine receptor, 11.7%. Further, the IC50 in test [6] is 9120 nM. Further, the EC50 entry in test [7] is “Not Active”.

As to `Cc1ccc(Nc2nc(N3CCN(CCO)CC3)nc3ccccc23)c(C)c1`, the inhibition in test [5] is 81.2%; in test [3], over 90%; at D(3) dopamine receptor it was 39%. For the same molecule, the Ki entry was “Not Active” on D(1A) dopamine receptor [2], “Not Active” on D(2) dopamine receptor and 268 nM in test [4].

As to `COc1ccc(Nc2nc(N3CCN(CCO)CC3)nc3ccccc23)cc1`, the inhibition in [3] is over 90%. Moreover, in test [4], the Ki worked out at 1360 nM.

Regarding `COc1ccccc1Nc1nc(N2CCNCC2)nc2ccccc12`, the Ki result in test [1] was “Not Active”; on D(1A) dopamine receptor [2], “Not Active”; on D(2) dopamine receptor it was “Not Active”; in test [4], 45.8 nM. Besides, in test [3], the inhibition is over 90%. The EC50 result in test [7] is “Not Active”.

As for `CC(C)c1ccc(Nc2nc(N(C)C)nc3ccccc23)cc1`, the Ki result (in [1]; at D(1A) dopamine receptor [2]; at D(2) dopamine receptor; on D(3) dopamine receptor (hek293)) was “Not Active” throughout. The inhibition in test [3] was found to be 75.1%.

As for `CC(C)c1ccc(Nc2nc(N3CCN(CCO)CC3)nc3ccccc23)cc1`, the inhibition in test [5] was 42.3%; in test [3], over 90%. Further, the Ki result at D(1A) dopamine receptor [2] is “Not Active”; on D(2) dopamine receptor, “Not Active”; in test [4] it was 149 nM; at D(3) dopamine receptor (read-out: Ki), 1140 nM.

With `OCCN1CCN(c2nc(Nc3ccc(Br)cc3)c3ccccc3n2)CC1`, the Ki result in [1] was “Not Active”; on D(1A) dopamine receptor [2] it was “Not Active”; on D(2) dopamine receptor, “Not Active”; in test [4], 92 nM; at D(3) dopamine receptor (read-out: Ki), 571 nM. This molecule yielded an IC50 in [6] of 27700 nM. Moreover, the EC50 entry in [7] is “Not Active”.

`Clc1ccc(Nc2nc(N3CCOCC3)nc3ccccc23)cc1`: the inhibition in test [5] is 16.7%; in [3] it was 45.3%; on D(1A) dopamine receptor [8] it was -9.36%.

For `Fc1ccccc1Nc1nc(N2CCNCC2)nc2ccccc12`, the Ki result in test [1] is “Not Active”; at D(1A) dopamine receptor [2], “Not Active”; on D(2) dopamine receptor, “Not Active”; in test [4] it was 70 nM. Besides, the figures for the inhibition (in [3]; on D(3) dopamine receptor) were over 90% and 22.5%, respectively. For the same molecule, in test [7], the EC50 result is on record as “Not Active”.

With `CC(C)(C)[C@@]1(O)CCN2C[C@@H]3c4ccccc4CCc4cccc(c43)[C@H]2C1`, in [3], the inhibition was over 90%.

As for `OCCN1CCN(c2nc(Nc3ccc(Cl)cc3)c3ccccc3n2)CC1`, the inhibition in [5] came to 53.8%; on D(2) dopamine receptor, 53%; at D(3) dopamine receptor, 75.6%; on D(1A) dopamine receptor [8], 80.5%. In addition, the Ki in test [4] amounted to 109 nM. Moreover, the IC50 in test [6] turned out to be 7430 nM. In addition, the EC50 result in [7] was “Not Active”.

On to `OCCN1CCN(c2nc(Nc3ccc(F)cc3)c3ccccc3n2)CC1`, for which the Ki result is “Not Active” in test [1], “Not Active” at D(1A) dopamine receptor [2], “Not Active” on D(2) dopamine receptor and 120 nM in test [4]. For the same molecule, the inhibition on D(3) dopamine receptor came out at 49.3%. This molecule also displayed an IC50 in test [6] of 21300 nM. For the same molecule, in test [7], the EC50 entry was “Not Active”.

Turning to `OCCN1CCN(c2nc(NCc3ccccc3)c3ccccc3n2)CC1`, the Ki result in test [1] was “Not Active”; at D(1A) dopamine receptor [2], “Not Active”; at D(2) dopamine receptor, “Not Active”; in [4], 520 nM; at D(3) dopamine receptor (read-out: Ki), 1440 nM. In addition, the inhibition in test [3] was over 90%.

Consider `CC(C)c1ccc(Nc2nc(Nc3ccc(C(C)C)cc3)c3ccccc3n2)cc1`, for which the Ki result (in test [1]; at D(1A) dopamine receptor [2]; on D(2) dopamine receptor; on D(3) dopamine receptor (hek293)) was “Not Active” throughout. Further, the inhibition in test [3] turned out to be 5.91%.
